We go through 13 compounds from ChEMBL document CHEMBL4406852, “Combating fluconazole-resistant fungi with novel β-azole-phenylacetone derivatives” (Eur J Med Chem, 2019).

Holding throughout (assay type): functional
For test [1], the system named is Candida albicans. Description: Antifungal activity against Candida albicans SC5314 assessed as reduction in fungal growth incubated for 24 hrs by serial dilution method. The conditions noted are these: SC5314, 24 h. The method, boiled down: (§1)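 MIC by CLSI broth microdilution in RPMI 1640 buffered to pH 7.0 with MOPS. Compounds dissolved in DMSO and serially diluted to final 0.03–16 or 0.125–64 µg/mL. Inoculum 1–5 × 10^3 CFU/mL. Incubation 35 °C, 24 h. Drug-free growth and fungus-free blank controls. MIC is the lowest concentration preventing visible growth.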

In test [2] the test system is Candida albicans. The experiment in a line: Antifungal activity against Candida albicans GIM 2.194 assessed as reduction in fungal growth incubated for 24 hrs by serial dilution method. The conditions noted are these: GIM 2.194, 24 h. Put shortly:
as §1

In test [3] the test system is Candida tropicalis. The experiment in a line: Antifungal activity against Candida tropicalis GIM 2.183 assessed as reduction in fungal growth incubated for 24 hrs by serial dilution method. The conditions noted are these: GIM 2.183, 24 h. Put shortly: as §1
The test system of test [4] is Nakaseomyces glabratus. Description: Antifungal activity against Candida glabrata assessed as reduction in fungal growth incubated for 24 hrs by serial dilution method. The method, boiled down:
as §1

The subject of test [5] is Candida parapsilosis. The experiment in a line: Antifungal activity against Candida parapsilosis GIM 2.190 assessed as reduction in fungal growth incubated for 24 hrs by serial dilution method. The conditions noted are these: Lodderomyces parapsilosis, GIM 2.190, 24 h. Put shortly:
as §1

For test [6], the system named is Candida albicans. Description: Antifungal activity against fluconazole-resistant Candida albicans CaR assessed as reduction in fungal growth incubated for 24 hrs by serial dilution method. Put shortly: (§2)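 Fluconazole-resistant C. albicans clinical isolates (17# and CaR from AIDS patients; 632, 901, 904 from clinic) tested by CLSI broth dilution MIC in RPMI 1640 buffered to pH 7.0 with MOPS. Compounds dissolved in DMSO, serially diluted to final 0.03–16 or 0.125–64 μg/mL; inoculum 1–5 × 10^3 CFU/mL; 35 °C, 24 h. MIC = lowest concentration inhibiting visible growth; fluconazole and itraconazole as controls.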

For test [7], the system named is Candida albicans. Description: Antifungal activity against fluconazole-resistant Candida albicans 17 assessed as reduction in fungal growth incubated for 24 hrs by serial dilution method. The conditions noted are these: Candida albicans, 17, 24 h. Put shortly:
as §2

In test [8] the test system is Candida albicans. Description: Antifungal activity against fluconazole-resistant Candida albicans 632 assessed as reduction in fungal growth incubated for 24 hrs by serial dilution method. The conditions noted are these: Candida albicans, 632, 24 h. Put shortly:
as §2

In test [9] the test system is Candida albicans. Description: Antifungal activity against fluconazole-resistant Candida albicans 901 assessed as reduction in fungal growth incubated for 24 hrs by serial dilution method. The conditions noted are these: Candida albicans, 901, 24 h. Put shortly: as §2
For test [10], the system named is Candida albicans. Description: Antifungal activity against fluconazole-resistant Candida albicans 904 assessed as reduction in fungal growth incubated for 24 hrs by serial dilution method. The conditions noted are these: Candida albicans, 904, 24 h. Put shortly: as §2

In brackets after ≈: the same amount, converted by molar mass.

The term MIC denotes the least concentration at which growth counts as inhibited.

For the compound `Cc1ccc(-c2ccc(C(=O)NC(Cn3ccnc3)C(=O)c3ccccc3)cc2)cc1` (stereo not given), the MIC in test [1] is 2 µg/mL (≈ 4.88 µM); in test [2], over 16 µg/mL; in test [3], over 16 µg/mL; in test [4] it was over 64 µg/mL; in test [5] it was over 64 µg/mL.

As for `O=C(NC(Cn1ccnc1)C(=O)c1cccc(F)c1)c1ccc(-c2ccccc2)cc1` (stereo not given), the MIC in test [6] is over 64 µg/mL; in test [1] it was 0.06 µg/mL (≈ 0.145 µM); in [2], 0.125 µg/mL (≈ 0.302 µM); in test [3], 0.25 µg/mL (≈ 0.605 µM); in [4], 1 µg/mL (≈ 2.42 µM); in [5], 0.5 µg/mL (≈ 1.21 µM). In addition, the MIC in [7] is over 64 µg/mL; in test [8], 1 µg/mL (≈ 2.42 µM); in test [9], 0.25 µg/mL (≈ 0.605 µM); in [10], 0.5 µg/mL (≈ 1.21 µM).

In the case of `O=C(NC(Cn1ccnc1)C(=O)c1ccccc1F)c1ccc(-c2ccccc2)cc1F` (stereo not given), the MIC in [6] was 4 µg/mL (≈ 9.27 µM); in test [1], 0.5 µg/mL (≈ 1.16 µM); in test [2], 1 µg/mL (≈ 2.32 µM); in [3] it was 1 µg/mL (≈ 2.32 µM); in test [4], over 64 µg/mL; in test [5], 1 µg/mL (≈ 2.32 µM). The MIC in test [7] is 8 µg/mL (≈ 18.5 µM); in [8] it was 8 µg/mL (≈ 18.5 µM); in [9], over 64 µg/mL; in test [10] it was 2 µg/mL (≈ 4.64 µM).

In the case of `O=C(NC(Cn1ccnc1)C(=O)c1ccc(Cl)cc1)c1ccc(-c2ccccc2)cc1` (stereo not given), the MIC in test [6] was over 64 µg/mL; in test [1], 0.06 µg/mL (≈ 0.14 µM); in test [2] it was 0.125 µg/mL (≈ 0.291 µM); in test [3] it was 0.06 µg/mL (≈ 0.14 µM); in [4], 0.5 µg/mL (≈ 1.16 µM); in test [5], 0.25 µg/mL (≈ 0.582 µM). In addition, the MIC is over 64 µg/mL in test [7], 4 µg/mL (≈ 9.3 µM) in test [8], 2 µg/mL (≈ 4.65 µM) in [9] and 2 µg/mL (≈ 4.65 µM) in test [10].

For the compound `O=C(NC(Cn1ccnc1)C(=O)c1ccccc1)c1ccc(-c2ccc(Cl)cc2)cc1` (stereo not given), the MIC in [1] was 0.5 µg/mL (≈ 1.16 µM); in [2], over 16 µg/mL; in [3], over 16 µg/mL; in [4], over 64 µg/mL; in [5], over 64 µg/mL.

Take `O=C(NC(Cn1ccnc1)C(=O)c1cccc(Cl)c1)c1ccc(-c2ccccc2)cc1F` (stereo not given): the MIC in test [6] is over 64 µg/mL; in test [1], 0.06 µg/mL (≈ 0.134 µM); in test [2], 0.125 µg/mL (≈ 0.279 µM); in [3] it was 0.03 µg/mL (≈ 0.067 µM); in test [4] it was 0.25 µg/mL (≈ 0.558 µM); in [5], 0.125 µg/mL (≈ 0.279 µM). In addition, the MIC in test [7], in [8], in test [9] and in [10] was over 64 µg/mL each time.

As for `O=C(NC(Cn1ccnc1)C(=O)c1ccccc1)c1ccc(-c2ccccc2)cc1Cl` (stereo not given), the MIC in test [1] was 8 µg/mL (≈ 18.6 µM); in test [2], over 16 µg/mL; in [3] it was over 16 µg/mL; in test [4], over 64 µg/mL; in test [5], over 64 µg/mL.

For the compound `Cc1ccccc1-c1ccc(C(=O)NC(Cn2ccnc2)C(=O)c2ccccc2)cc1` (stereo not given), the MIC is over 16 µg/mL in test [1]; over 16 µg/mL in test [2]; over 16 µg/mL in test [3]; over 64 µg/mL in [4]; over 64 µg/mL in test [5].

Turning to `O=C(NC(Cn1ccnc1)C(=O)c1ccc(F)cc1)c1ccc(-c2ccccc2)c(F)c1` (stereo not given), the MIC is over 64 µg/mL in [6]; 0.06 µg/mL (≈ 0.139 µM) in test [1]; 0.25 µg/mL (≈ 0.579 µM) in test [2]; 0.25 µg/mL (≈ 0.579 µM) in test [3]; 0.5 µg/mL (≈ 1.16 µM) in test [4]; 0.25 µg/mL (≈ 0.579 µM) in [5]. Moreover, the MIC in [7] is over 64 µg/mL; in test [8], 4 µg/mL (≈ 9.27 µM); in test [9], over 64 µg/mL; in test [10], 4 µg/mL (≈ 9.27 µM).

On to `O=C(NC(Cn1ccnc1)C(=O)c1ccccc1)c1ccc(-c2ccccc2Cl)cc1` (stereo not given), for which the MIC in test [1] is 2 µg/mL (≈ 4.65 µM); in test [2], over 16 µg/mL; in test [3], over 16 µg/mL; in test [4], 4 µg/mL (≈ 9.3 µM); in [5], over 64 µg/mL.

Take `O=C(NC(Cn1ccnc1)C(=O)c1ccccc1)c1ccc(-c2ccccc2)c(F)c1` (stereo not given): the MIC in test [6] is over 64 µg/mL; in test [1] it was 0.06 µg/mL (≈ 0.145 µM); in test [2], 0.125 µg/mL (≈ 0.302 µM); in test [3], 0.06 µg/mL (≈ 0.145 µM); in test [4], 0.25 µg/mL (≈ 0.605 µM); in [5], 0.125 µg/mL (≈ 0.302 µM). The MIC in test [7] was over 64 µg/mL; in test [8], 2 µg/mL (≈ 4.84 µM); in test [9], 0.25 µg/mL (≈ 0.605 µM); in test [10], 2 µg/mL (≈ 4.84 µM).

As to `O=C(NC(Cn1ccnc1)C(=O)c1ccccc1)c1ccc(-c2ccc(F)cc2)cc1` (stereo not given), the MIC is 4 µg/mL (≈ 9.67 µM) in [1]; over 16 µg/mL in test [2]; 8 µg/mL (≈ 19.3 µM) in [3]; over 64 µg/mL in test [4]; over 64 µg/mL in test [5].

For `O=C(NC(Cn1ccnc1)C(=O)c1ccccc1F)c1ccc(-c2ccccc2)c(F)c1` (stereo not given), the MIC in [6] was over 64 µg/mL; in test [1], 0.5 µg/mL (≈ 1.16 µM); in [2] it was 0.5 µg/mL (≈ 1.16 µM); in test [3], 4 µg/mL (≈ 9.27 µM); in test [4] it was over 64 µg/mL; in test [5], 2 µg/mL (≈ 4.64 µM). The MIC was over 64 µg/mL in test [7], 1 µg/mL (≈ 2.32 µM) in test [8], 0.25 µg/mL (≈ 0.579 µM) in test [9] and 0.25 µg/mL (≈ 0.579 µM) in test [10].
